Legend:
[1] = format: in vivo, Sprague Dawley rats; settings: rat plasma, oral WG, RG, FG extracts and free ginsenosides; for Time of first peak of the plasma concentration-time curve / Time of second peak of the plasma concentration-time curve: bimodal curve
Method in brief: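 Male Sprague Dawley rats (240–260 g), fasted 12 h with water allowed, 5 per group. Dosed orally with 70% ethanol ginseng decoctions or a water mixture of pure ginsenosides (25, 86, 45, 42 mg/kg). Retro-orbital blood taken 0.083–36 h; plasma acetonitrile-precipitated with digoxin IS, dried, redissolved in methanol. Analysed by C18 UPLC-MS/MS in positive ion mode; profiles mean ± SD.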

[2] = format: in vivo, Sprague Dawley rats; settings: rats, 30 min after oral RG, WG, FG extracts and free ginsenosides; heart, liver, spleen, lungs, kidneys, brain, muscle, testes
[3] = Stability of the analytes in rat plasma under different conditions; format: in vitro ADME; settings: for Freeze–thaw stability, accuracy (mean ± SD): three freeze (−80°C)-thaw (room temperature) cycles; for Long-term stability, accuracy (mean ± SD): −80°C for 1 mo
Method in brief: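 Rat plasma QC samples (low, medium, high) run in five replicates by UPLC-MS/MS with digoxin IS. Long-term: stored at −80°C for 1 mo. Freeze–thaw: three cycles of −80°C freezing and room-temperature thawing. Post-preparative: extracted QC samples held in the autosampler at 15°C for 24 h. Precision […] taken as relative standard deviation of QC concentrations.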

[4] = Stability of the analytes in rat tissue homogenates under different conditions; format: in vitro ADME; settings: for Short-term stability, accuracy (mean ± SD) / Freeze–thaw stability, accuracy (mean ± SD) / Long-term stability, accuracy (mean ± SD): tissue; for Freeze–thaw stability, accuracy (mean ± SD): three freeze (−80°C)-thaw (room temperature) cycles; for Long-term stability, accuracy (mean ± SD): −80°C for 1 mo
Method in brief: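 Tissues rinsed in pH 7.4 sodium phosphate buffer, 0.5 g homogenised in 1 mL saline, then acetonitrile and digoxin IS added. Supernatant dried and redissolved in methanol for UPLC-MS/MS. QC tissue samples run in five replicates after storage at −80°C for 1 mo. Brain QC samples also put through three −80°C/room-temperature freeze–thaw cycles.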

[5] = mouse; higher than free ginsenoside Re; cited from earlier work

Row | Short-term stability, accuracy (mean ± SD) ([3]; plasma, spiked 2.0 μg/mL) [%] | Freeze–thaw stability, accuracy (mean ± SD) ([3]; plasma, spiked 2.0 μg/mL) [%] | Long-term stability, accuracy (mean ± SD) ([3]; plasma, spiked 2.0 μg/mL) [%] | Stability in rat plasma during sample extraction and storage [3] | Stability in the various tissue homogenates during sample extraction and storage [4] | Short-term stability, accuracy (mean ± SD) ([4]; spiked 0.2 μg/mL) [%] | Freeze–thaw stability, accuracy (mean ± SD) ([4]; spiked 0.2 μg/mL) [%] | Long-term stability, accuracy (mean ± SD) ([4]; spiked 0.2 μg/mL) [%] | Short-term stability, accuracy (mean ± SD) ([4]; spiked 0.5 μg/mL) [%] | Freeze–thaw stability, accuracy (mean ± SD) ([4]; spiked 0.5 μg/mL) [%] | Long-term stability, accuracy (mean ± SD) ([4]; spiked 0.5 μg/mL) [%] | Short-term stability, accuracy (mean ± SD) ([4]; spiked 1.0 μg/mL) [%] | Freeze–thaw stability, accuracy (mean ± SD) ([4]; spiked 1.0 μg/mL) [%] | Long-term stability, accuracy (mean ± SD) ([4]; spiked 1.0 μg/mL) [%] | Time of first peak of the plasma concentration-time curve [1] [min] | Time of second peak of the plasma concentration-time curve [1] [h] | Short-term stability, accuracy (mean ± SD) ([3]; plasma, spiked 1.0 μg/mL) [%] | Freeze–thaw stability, accuracy (mean ± SD) ([3]; plasma, spiked 1.0 μg/mL) [%] | Long-term stability, accuracy (mean ± SD) ([3]; plasma, spiked 1.0 μg/mL) [%] | SMILES | Tissue distribution (main tissues) [2] | also measured
1 | 91.3 ± 5.3 | 96.2 ± 8.5 | 95.6 ± 7.7 | stable | stable | 102.4 ± 5.1 | 108.5 ± 6.0 | 104.5 ± 8.6 | 101.1 ± 7.0 | 109.2 ± 8.1 | 108.1 ± 6.7 | 105.0 ± 5.1 | 103.7 ± 7.0 | 101.0 ± 8.7 | – | – | – | – | – | CC(C)=CCC[C@](C)(O[C@@H]1O[C@H](CO[C@@H]2O[C@H](CO)[C@@H](O)[C@H](O)[C@H]2O)[C@@H](O)[C@H](O)[C@H]1O)[C@H]1CC[C@]2(C)[C@@H]1[C@H](O)C[C@@H]1[C@@]3(C)CC[C@H](O[C@@H]4O[C@H](CO)[C@@H](O)[C@H](O)[C@H]4O[C@@H]4O[C@H](CO)[C@@H](O)[C@H](O)[C@H]4O)C(C)(C)[C@@H]3CC[C@]12C [Rb1] | mainly distributed in the heart | Time of the single peak of the plasma concentration-time curve [1]: 8 to 10 h; Short-term stability, accuracy (mean ± SD) ([3]; plasma, spiked 5.0 μg/mL): 91.5 ± 6.8%; Freeze–thaw stability, accuracy (mean ± SD) ([3]; plasma, spiked 5.0 μg/mL): 103.3 ± 6.0%; Long-term stability, accuracy (mean ± SD) ([3]; plasma, spiked 5.0 μg/mL): 106.6 ± 6.8%; Short-term stability, accuracy (mean ± SD) ([3]; plasma, spiked 10 μg/mL): 94.4 ± 7.9%; Post-preparative stability, accuracy (mean ± SD) ([3]; plasma, spiked 10 μg/mL, extracted samples in automatic sampler at 15°C for 24 h): 94.5 ± 8.0%; Freeze–thaw stability, accuracy (mean ± SD) ([3]; plasma, spiked 10 μg/mL): 98.5 ± 8.2%; Long-term stability, accuracy (mean ± SD) ([3]; plasma, spiked 10 μg/mL): 93.9 ± 8.5%
2 | 105.3 ± 6.0 | 104.3 ± 8.6 | 102.5 ± 2.3 | stable | stable | 107.2 ± 7.3 | 96.5 ± 8.4 | 95.5 ± 5.6 | 106.4 ± 8.5 | 95.7 ± 9.5 | 92.0 ± 9.4 | 93.8 ± 5.1 | 99.6 ± 3.4 | 94.4 ± 7.0 | 15 to 30 | 8 to 12 | 94.6 ± 5.2 | 106.5 ± 6.5 | 102.3 ± 9.6 | CC(C)=CCC[C@](C)(O[C@@H]1O[C@H](CO)[C@@H](O)[C@H](O)[C@H]1O)[C@H]1CC[C@]2(C)[C@@H]1[C@H](O)C[C@@H]1[C@@]3(C)CC[C@H](O[C@@H]4O[C@H](CO)[C@@H](O)[C@H](O)[C@H]4O[C@@H]4O[C@H](CO)[C@@H](O)[C@H](O)[C@H]4O)C(C)(C)[C@@H]3CC[C@]12C [Rd] | mainly distributed in the kidneys | Short-term stability, accuracy (mean ± SD) ([3]; plasma, spiked 0.1 μg/mL): 92.3 ± 4.3%; Freeze–thaw stability, accuracy (mean ± SD) ([3]; plasma, spiked 0.1 μg/mL): 92.5 ± 7.7%; Long-term stability, accuracy (mean ± SD) ([3]; plasma, spiked 0.1 μg/mL): 93.6 ± 8.5%
3 | – | – | – | stable | stable | 92.4 ± 4.8 | 100.7 ± 7.4 | 103.8 ± 6.5 | – | – | – | – | – | – | 15 to 30 | 8 to 12 | 97.6 ± 3.5 | 99.0 ± 7.4 | 92.2 ± 7.4 | CC(C)=CCC[C@](C)(O[C@@H]1O[C@H](CO)[C@@H](O)[C@H](O)[C@H]1O)[C@H]1CC[C@]2(C)[C@@H]1[C@H](O)C[C@@H]1[C@@]3(C)CC[C@H](O)C(C)(C)[C@@H]3[C@@H](O[C@@H]3O[C@H](CO)[C@@H](O)[C@H](O)[C@H]3O[C@@H]3O[C@@H](C)[C@H](O)[C@@H](O)[C@H]3O)C[C@]12C [Re] | mainly distributed in the heart and lungs | Short-term stability, accuracy (mean ± SD) ([3]; plasma, spiked 0.1 μg/mL): 102.5 ± 9.0%; Freeze–thaw stability, accuracy (mean ± SD) ([3]; plasma, spiked 0.1 μg/mL): 93.3 ± 6.2%; Long-term stability, accuracy (mean ± SD) ([3]; plasma, spiked 0.1 μg/mL): 96.6 ± 4.1%; Short-term stability, accuracy (mean ± SD) ([3]; plasma, spiked 0.5 μg/mL): 94.4 ± 4.4%; Freeze–thaw stability, accuracy (mean ± SD) ([3]; plasma, spiked 0.5 μg/mL): 97.5 ± 7.0%; Long-term stability, accuracy (mean ± SD) ([3]; plasma, spiked 0.5 μg/mL): 98.7 ± 5.0%; Short-term stability, accuracy (mean ± SD) ([4]; spiked 0.01 μg/mL): 92.2 ± 8.7%; Freeze–thaw stability, accuracy (mean ± SD) ([4]; spiked 0.01 μg/mL): 92.7 ± 8.0%; Long-term stability, accuracy (mean ± SD) ([4]; spiked 0.01 μg/mL): 93.2 ± 5.8%; Short-term stability, accuracy (mean ± SD) ([4]; spiked 0.05 μg/mL): 96.6 ± 2.8%; Freeze–thaw stability, accuracy (mean ± SD) ([4]; spiked 0.05 μg/mL): 103.5 ± 5.5%; Long-term stability, accuracy (mean ± SD) ([4]; spiked 0.05 μg/mL): 105.5 ± 9.4%; Absorption of ginsenoside Re from ginseng berry extract [5]: 0.33–0.75%
4 | 92.1 ± 8.6 | 94.3 ± 4.0 | 94.6 ± 5.6 | stable | stable | 92.3 ± 6.6 | 95.3 ± 6.6 | 92.3 ± 7.5 | – | – | – | – | – | – | 15 to 30 | 8 to 12 | 93.2 ± 7.0 | 107.0 ± 8.2 | 103.1 ± 9.4 | CC(C)=CCC[C@](C)(O[C@@H]1O[C@H](CO)[C@@H](O)[C@H](O)[C@H]1O)[C@H]1CC[C@]2(C)[C@@H]1[C@H](O)C[C@@H]1[C@@]3(C)CC[C@H](O)C(C)(C)[C@@H]3[C@@H](O[C@@H]3O[C@H](CO)[C@@H](O)[C@H](O)[C@H]3O)C[C@]12C [Rg1] | extensively distributed in the heart, lungs, and kidneys | Short-term stability, accuracy (mean ± SD) ([3]; plasma, spiked 0.5 μg/mL): 102.0 ± 6.4%; Freeze–thaw stability, accuracy (mean ± SD) ([3]; plasma, spiked 0.5 μg/mL): 106.1 ± 3.4%; Long-term stability, accuracy (mean ± SD) ([3]; plasma, spiked 0.5 μg/mL): 103.7 ± 8.0%; Short-term stability, accuracy (mean ± SD) ([4]; spiked 0.01 μg/mL): 92.2 ± 2.3%; Freeze–thaw stability, accuracy (mean ± SD) ([4]; spiked 0.01 μg/mL): 100.2 ± 3.6%; Long-term stability, accuracy (mean ± SD) ([4]; spiked 0.01 μg/mL): 101.9 ± 5.3%; Short-term stability, accuracy (mean ± SD) ([4]; spiked 0.05 μg/mL): 102.5 ± 3.1%; Freeze–thaw stability, accuracy (mean ± SD) ([4]; spiked 0.05 μg/mL): 93.5 ± 9.1%; Long-term stability, accuracy (mean ± SD) ([4]; spiked 0.05 μg/mL): 94.7 ± 7.4%
